According to ChEMBL document CHEMBL1124174, “Substituted benzamides. 1. Potential nondopaminergic antagonists of chemotherapy-induced nausea and emesis” (J Med Chem, 1988):
Several values for one entry are separate records, joined by “and”; a condition that tells them apart may be missing. Equal values may be shown once.

How the values were obtained:
Canis familiaris [1] = test: In vivo antagonism of cisplatin-induced emesis in dog measured as percentage protection for twice the dose of 1 mg/kg in 2 dogs; type: functional, Canis lupus familiaris
Summary of the method: (§1)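 Nonfasted mature male or female beagles were dosed sc twice, 30 min before and 120 min after cisplatin (3 mg/kg iv; 3 mg/mL in warm 0.9% saline, used immediately). Emesis was observed up to 5 h; events within 2 min counted as one episode. Results were given as mean emetic episodes and % protection versus a dynamic control (historical and concurrent saline means pooled). t test versus saline.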

[2] = biological target: D(2) dopamine receptor (Canis lupus familiaris) (UniProt Q9GJU1); test: In vivo antagonism activity against dopamine D2 receptor was measured as emesis in dog when administered subcutaneously; type: functional, organism-based
D(2) dopamine receptor = D(2) dopamine receptor (Rattus norvegicus, UniProt P61169); test: In vitro antagonistic activity against Dopamine receptor D2 was evaluated for the inhibition of [3H]spiperone binding
Summary of the method: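 Rat striatal membranes were prepared by differential centrifugation in 50 mM Tris pH 7.4 at 4 °C. Membrane protein (10 mg) was incubated 15 min at 37 °C with 0.1 nM [3H]spiperone and varying competitor concentrations. Buffer: 50 mM Tris HCl pH 7.5, 0.1% ascorbic acid, pargyline, 120 mM NaCl, 5 mM KCl, 2 mM CaCl2, 1 mM MgCl2. (+)-Butaclamol defined nonspecific binding. Bound ligand was collected by filtration and scintillation counted. IC50 by log-logit regression.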

Canis familiaris [3] = test: In vivo antagonism of cisplatin-induced emesis in dog measured as emetic episodes, twice the dose of 1 mg/kg in 2 dogs; type: functional, Canis lupus familiaris; summary of the method: as §1
[4] = biological target: D(2) dopamine receptor (Rattus norvegicus) (UniProt P61169); test: In vivo antagonism activity against D2 receptor was measured as stereotypy in rat when administered subcutaneously; type: functional, organism-based
Summary of the method: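 Male Long Evans rats (275 g) were dosed sc in dilute aqueous HCl (pH 4.5-5.5) 30 min before apomorphine (1 mg/kg sc).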

[5] = biological target: D(2) dopamine receptor (Rattus norvegicus) (UniProt P61169); test: In vivo antagonistic activity against dopamine D2 receptor was measured as catalepsy in rat when administered subcutaneously; type: functional, organism-based
Summary of the method: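 Male Long Evans rats (275 g) received graded sc doses in dilute aqueous HCl (pH 4.5-5.5). They were observed 180 min for catalepsy, scored when the animal stayed stationary ≥15 s on a four-cork template.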

Mustela putorius furo [6] = test: In vivo antagonism of cisplatin-induced emesis in ferret measured as emetic episodes, twice the dose of 3 mg/kg and in 3 ferrets; type: functional
Summary of the method: (§2)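 Nonfasted castrated male Fitch ferrets (1–1.5 kg) had jugular catheters implanted ≥48 h earlier under anesthesia. Compounds or saline were given iv twice, 5 min before and 90 min after cisplatin (12 mg/kg iv; 12 mg/mL in warm 0.9% saline). Emesis was observed up to 4 h; events within 1 min counted as one episode. Results were given as mean emetic episodes and % protection versus a pooled historical/concurrent control. t test versus saline.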

Mustela putorius furo [7] = test: In vivo antagonism of cisplatin-induced emesis in ferret measured as percentage protection for twice the dose of 3 mg/kg and in 3 ferrets; type: functional; summary of the method: as §2
Mustela putorius furo [8] = test: In vivo antagonism of cisplatin-induced emesis in ferret measured as emetic episodes, twice the dose of 1 mg/kg and in 3 ferrets; type: functional; summary of the method: as §2

Chain of D(2) dopamine receptor (P61169 whole entry): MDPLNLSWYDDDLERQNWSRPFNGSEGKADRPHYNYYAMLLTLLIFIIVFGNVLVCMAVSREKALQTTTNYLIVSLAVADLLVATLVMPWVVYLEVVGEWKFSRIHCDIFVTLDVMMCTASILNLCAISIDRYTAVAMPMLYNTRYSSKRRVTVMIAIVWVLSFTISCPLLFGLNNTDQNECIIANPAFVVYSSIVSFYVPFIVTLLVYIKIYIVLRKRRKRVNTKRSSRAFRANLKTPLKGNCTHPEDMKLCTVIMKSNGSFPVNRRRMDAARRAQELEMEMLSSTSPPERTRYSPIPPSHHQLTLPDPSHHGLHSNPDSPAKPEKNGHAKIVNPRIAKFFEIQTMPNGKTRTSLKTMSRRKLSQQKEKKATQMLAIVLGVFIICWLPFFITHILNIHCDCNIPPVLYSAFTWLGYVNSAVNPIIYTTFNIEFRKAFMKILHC
Chain of D(2) dopamine receptor (Rattus norvegicus) (P61169 whole entry): as above
Chain of D(2) dopamine receptor (Canis lupus familiaris) (Q9GJU1 whole entry): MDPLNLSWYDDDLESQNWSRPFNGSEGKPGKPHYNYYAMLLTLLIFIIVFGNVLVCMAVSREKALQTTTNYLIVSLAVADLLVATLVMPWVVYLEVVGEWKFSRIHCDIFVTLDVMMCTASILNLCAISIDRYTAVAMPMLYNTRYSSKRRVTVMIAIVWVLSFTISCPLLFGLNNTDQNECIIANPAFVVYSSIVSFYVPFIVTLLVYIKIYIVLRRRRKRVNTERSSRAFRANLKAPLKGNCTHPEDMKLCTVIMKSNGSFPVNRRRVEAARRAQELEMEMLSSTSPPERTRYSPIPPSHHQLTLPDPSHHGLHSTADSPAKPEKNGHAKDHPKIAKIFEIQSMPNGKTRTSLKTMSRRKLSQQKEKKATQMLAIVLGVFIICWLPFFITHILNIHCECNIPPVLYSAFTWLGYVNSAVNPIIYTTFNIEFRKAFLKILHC

Structure (SMILES) | Protection (Canis familiaris [1]) [%] | ED50 [2] [mg/kg] | IC50 (D(2) dopamine receptor) [nM] | Emetic episodes (Canis familiaris [3]) | ED50 [4] [mg/kg] | ED50 [5] [mg/kg] | Emetic episodes (Mustela putorius furo [6]; 3 mg/kg) | Protection (Mustela putorius furo [7]) [%] | Emetic episodes (Mustela putorius furo [6]) | Emetic episodes (Mustela putorius furo [8]) | Protection (Mustela putorius furo [8]) [%]
CCN(CC)CCNC(=O)c1cc(Cl)c(N)cc1OCCOC | 88 | > 3 | > 1000 | 1.5 | > 40 | > 40 | 1.7 and 5 |  |  |  | 
CCN(CC)CCC[S+]([O-])c1cc(Cl)c(N)cc1OC (stereo unspecified) |  | > 1 | > 1000 |  | > 40 | > 40 |  | 70 | 2 |  | 
CCN(CC)CCNC(=O)c1cc(Cl)c(N)cc1OCc1cc(C)no1 |  | > 3 | > 1000 |  | > 40 | > 40 |  | 72 | 2 |  | 
CCN(CC)CCNC(=O)c1cc(Cl)c(N)cc1OCC(=O)OC |  | > 3 | > 1000 |  | > 40 | > 40 |  | 30 | 5 |  | 
CCN(CC)CCNC(=O)c1cc(Cl)c(N)cc1OC[C@@H](C)O (stereo in doubt; 8f) |  | > 3 |  |  | > 40 | > 40 |  |  |  |  | 
C=CCN1CCCC1CNC(=O)c1cc2[nH]nnc2cc1OC (stereo unspecified) [ALIZAPRIDE] |  |  | 200 |  |  |  |  |  |  |  | 
CCN(CC)CCNC(=O)c1cc(Cl)c(N)cc1OCCC1(C)OCCO1 |  | > 3 | > 1000 |  | > 40 | > 40 |  | 80 | 1.3 |  | 
CCN(CC)CCNC(=O)c1cc(Cl)c(N)c2c(C)c(C)oc12 |  | > 3 | > 1000 |  | > 40 | > 40 |  | 53 | 3.3 |  | 
CCN(CC)CCNC(=O)c1cc(Cl)c(N)cc1OCc1ccccc1 |  | > 1 | > 1000 |  | > 40 | > 40 |  |  |  |  | 
CCN1CCCCCOc2cc(N)c(Cl)cc2C(=O)NCCC1 |  | > 3 | 7.7 |  | 10 | > 40 |  | 67 | 2.3 |  | 
CCN(CC)CCNC(=O)c1cc(Cl)c(N)cc1OCC1OCCO1 |  | > 3 | > 1000 |  | > 40 | > 40 |  | 67 | 2.3 | 4 | 43
CCN(CC)CCNC(=O)c1cc(Cl)c(N)cc1OCC1(C)CO1 (stereo unspecified) |  | > 3 | > 1000 |  | > 40 | > 40 |  | 53 | 3.3 |  | 
CCN(CC)CCNC(=O)c1cc(Cl)c(N)cc1OCC(O)COC (stereo unspecified) |  | > 3 | > 1000 |  | > 40 | > 40 |  | 54 | 3.3 |  | 
C=CCN1CCCC1CNC(=O)c1cc2nn[nH]c2cc1OC(C)C(C)=O (stereo unspecified) |  | > 3 | > 1000 |  | > 40 | > 40 |  | 21 | 5.7 |  | 
CCN(CC)CCNC(=O)c1cc(Cl)c(N)cc1OCC(=O)c1cccs1 | 75 |  | > 1000 | 3 | > 40 | > 40 |  | 95 | 0.3 |  | 
CCN(CC)CCNC(=O)c1cc(Cl)c(N)cc1OC(C)C(C)O (stereo in doubt; 8g) |  | > 3 |  |  | > 40 | > 40 |  |  |  |  | 
CCN(CC)CCNC(=O)c1cc(Cl)c(N)cc1OC[C@@H](C)O (stereo in doubt; 8e) |  | > 3 |  |  | > 40 | > 40 |  |  |  |  | 
C=CCN1CCCC1CNC(=O)c1cc2[nH]nnc2cc1O (stereo unspecified) |  |  | > 1000 |  |  |  |  |  |  |  | 
C=CCN1CCCC1CNC(=O)c1cc2nn[nH]c2cc1O (stereo unspecified) |  | > 3 |  |  | > 40 | > 40 |  | 0 | 8 |  | 
CCN1CCCNC(=O)c2cc(Cl)c(N)cc2OCCOCC1 |  | > 3 | > 1000 |  |  | > 40 |  | 0 | 11.7 |  | 
CCN(CC)CCNC(=O)c1cc(Cl)c(N)cc1OCC1CO1 (stereo unspecified) |  | > 3 | > 1000 |  | > 40 | > 40 |  | 44 | 4.7 |  | 
CCN(CC)CCNC(=O)c1cc(Cl)c(N)cc1OCC1CCCO1 (stereo unspecified) |  | > 3 | > 1000 |  | > 40 | > 40 |  | 54 | 3.3 |  | 
CCN(CC)CCN(C)C(=O)c1cc(Cl)c(N)cc1OC |  | > 3 | > 1000 |  | > 40 | > 40 |  | 0 | 8.7 |  | 
CCN(CC)CCNC(=O)c1cc(Cl)c(N)cc1OCC(O)CO (stereo unspecified) |  | > 3 | > 1000 |  | > 40 | > 40 |  | 10 | 6.3 |  | 
CCN(CC)CCNC(=O)c1cc(Cl)c(N)cc1OC(C)C(C)O (stereo in doubt; 8h) |  | > 3 |  |  | > 40 | > 40 |  |  |  |  | 
CCN(CC)CCN(C)C(=O)c1cc(Cl)c(N)cc1O.Cl |  | > 3 | > 1000 |  | > 40 | > 40 |  | 30 | 5 |  | 
CCN(CC)CCNC(=O)c1cc(Cl)c(N)cc1OC(C)C(C)O (stereo in doubt; 8g,h) |  |  |  |  | > 40 | > 40 |  |  |  |  | 
